Values after ≈ are worked out from the molar mass of the structure shown.
What was measured:
[1] = test system: Vero; experiment: Cytotoxicity against African green monkey Vero cells assessed as reduction in cell viability after 48 hrs by MTT assay; format: cell-based; conditions: Chlorocebus sabaeus
Method in brief: (§1)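 Vero or HepG2 cells in RPMI1640 with 10% FBS at 37 °C, 5% CO2, seeded at 4×10^5 cells/mL. Threefold dilutions at 64–0.26 µg/mL final for 48 h. Cells then washed with HBSS, MTT added for 4 h, absorbance read at 492 nm. IC50 taken relative to untreated control.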

[2] = test system: Mycobacterium tuberculosis; experiment: Antimicrobial activity against Mycobacterium tuberculosis H37Rv after 7 days by MABA; format: functional; conditions: 168 h
Method in brief: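 Strain H37Rv or clinical isolates grown to late log phase in 7H9-ADC-TG, washed, resuspended in PBS, filtered (8 µm) and frozen. On day 7 Tween 80 and alamar blue added, read 16–24 h later (ex 530/em 590). MIC = lowest concentration giving ≥90% fluorescence reduction versus bacterium-only controls.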

[3] = test system: Mycobacterium tuberculosis; experiment: Antimicrobial activity against Mycobacterium tuberculosis H37Rv infected in BALB/C mouse assessed as bacterial burden in mouse lung at 25 mg/kg, po administered via gavage treated 5 times per week for 3 weeks starting from day 10 post infection (reference value: 7.102 +/- 0.152 log10CFU); format: functional
[4] = test system: HepG2; experiment: Cytotoxicity against human HepG2 cells assessed as reduction in cell viability after 48 hrs by MTT assay; format: cell-based; conditions: HepG2, 48 h; method in brief: as §1
[5] = Intrinsic clearance in human hepatocytes assessed per million cells at 1 uM incubated up to 120 mins by LC-MS/MS analysis; format: ADME, cell-based, Hepatocyte; conditions: read-out: CLH
Method in brief: (§2)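 Pooled male CD-1 mouse or pooled human hepatocytes at 1 million cells/mL final, compound at 1 µM. Incubated at 37 °C in a CO2 incubator with shaking (~100 rpm). Samples taken at 0, 15, 30, 60, 90 and 120 min and quenched with cold ACN/MeOH containing internal standard. Parent compound remaining measured by LC-MS/MS.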

[6] = Half life in CD-1 mouse hepatocytes assessed per million cells at 1 uM incubated up to 120 mins by LC-MS/MS analysis; format: ADME, cell-based, Hepatocyte; method in brief: as §2
[7] = Metabolic stability in CD-1 mouse liver microsomes assessed as parent compound remaining at 1 uM measured after 30 mins in presence of NADPH by LC-MS/MS analysis; format: ADME, Microsome; conditions: read-out: Stability
Method in brief: (§3)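 Male CD-1 mouse or pooled human liver microsomes (1 mg/mL protein), compound at 1 µM, 37 °C. Reaction started with 1 mM NADPH and quenched with cold ACN/MeOH containing internal standard. Parent remaining measured by LC-MS/MS; the 30-min value is normalised to time zero.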

[8] = Half life in human hepatocytes assessed per million cells at 1 uM incubated up to 120 mins by LC-MS/MS analysis; format: ADME, cell-based, Hepatocyte; method in brief: as §2
[9] = Intrinsic clearance in CD-1 mouse hepatocytes assessed per million cells at 1 uM incubated up to 120 mins by LC-MS/MS analysis; format: ADME, cell-based, Hepatocyte; conditions: read-out: CLH; method in brief: as §2
[10] = Metabolic stability in human liver microsomes assessed as parent compound remaining at 1 uM measured after 30 mins in presence of NADPH by LC-MS/MS analysis; format: ADME, Microsome; conditions: read-out: Stability; method in brief: as §3
[11] = Selectivity index, ratio of IC50 for human HepG2 cells to MIC=>90 for Mycobacterium tuberculosis H37Rv; format: toxicity; conditions: read-out: Selectivity Index
[12] = Inhibition of Mycobacterium tuberculosis DprE1 expressed in Escherichia coli BL21(DE3) by fluorescence based assay
Method in brief: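 Buffer: 50 mM Hepes pH 7.5, 100 mM NaCl, 1.5% DMSO, 100 µM Tween-20, 2 µM FAD, 50 µM resazurin. DprE1 (1 µM) with 1 mM FPR at 30 °C across inhibitor concentrations. Resorufin formation followed by fluorescence (ex 530/em 595 nm).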

With `COc1ccc(CN(C)c2nc(=O)c3cc(C(F)(F)F)cc([N+](=O)[O-])c3o2)cc1OC` the IC50 [1] was 9.46 µg/mL (≈ 21.5 µM) and the MIC90 [2] was 0.057 µg/mL (≈ 0.13 µM).

`NNC(=O)c1ccncc1` [ISONIAZID] showed an MIC90 [2] of 0.035 µg/mL (≈ 0.255 µM) and an Activity [3] of 1.929 log10CFU.

In the case of `O=c1cc(NC2CCCCC2)sc2c([N+](=O)[O-])cc(C(F)(F)F)cc12`, the IC50 [1] is reported as > 64 µg/mL and the MIC90 [2] is reported as 1.53 µg/mL (≈ 4.1 µM).

In the case of `O=c1nc(N2CCN(CC3CCCCC3)CC2)sc2c([N+](=O)[O-])cc(C(F)(F)F)cc12` [MACOZINONE], the IC50 [1] is reported as > 64 µg/mL, the IC50 [4] is reported as 19 µg/mL (≈ 41.6 µM) and the hepatocyte CLint at 1 µM [5] is reported as 14.5 µL/min/1e6 cells. For the same compound, the half-life at 1 µM [6] was 2.75 h, the MIC90 [2] was < 0.016 µg/mL and the remaining at 0.5 h, 1 µM [7] was 63.9%. For the same compound, the half-life at 1 µM [8] was 0.797 h, the hepatocyte CLint at 1 µM [9] was 4.2 µL/min/1e6 cells and the remaining at 0.5 h, 1 µM [10] was 58.7%. The selectivity ratio [11] was > 1190 and the IC50 [12] was 200 nM.

In the case of `O=c1cc(NCC2CCCCC2)sc2c([N+](=O)[O-])cc(C(F)(F)F)cc12`, the IC50 [1] is reported as > 64 µg/mL and the MIC90 [2] is reported as 0.402 µg/mL (≈ 1.04 µM).

`O=c1nc(N2CCN(c3nccs3)CC2)oc2c([N+](=O)[O-])cc(C(F)(F)F)cc12` showed an MIC90 [2] of 4 µg/mL (≈ 9.36 µM).

With `CN(Cc1ccccc1)c1cc(=O)c2cc(C(F)(F)F)cc([N+](=O)[O-])c2s1` the IC50 [1] was > 64 µg/mL, the MIC90 [2] was < 0.016 µg/mL and the remaining at 0.5 h, 1 µM [7] was 13%. For the same compound, the remaining at 0.5 h, 1 µM [10] was 11.6%.

For `O=c1nc(N2CCN(Cc3ccccc3)CC2)oc2c([N+](=O)[O-])cc(C(F)(F)F)cc12`, the IC50 [1] was 33.5 µg/mL (≈ 77.1 µM) and the MIC90 [2] was 3.93 µg/mL (≈ 9.05 µM).

With `CC1COC2(CCN(c3nc(=O)c4cc(C(F)(F)F)cc([N+](=O)[O-])c4o3)CC2)O1` (stereo unspecified) the IC50 [1] was 9.21 µg/mL (≈ 22.2 µM) and the MIC90 [2] was < 0.016 µg/mL.

With `O=C1CN(c2cc(=O)c3cc(C(F)(F)F)cc([N+](=O)[O-])c3s2)CCN1CC1CCCCC1` the IC50 [1] was > 64 µg/mL, the MIC90 [2] was < 0.016 µg/mL and the remaining at 0.5 h, 1 µM [7] was 7.38%. The remaining at 0.5 h, 1 µM [10] was 86.6%.

In the case of `O=c1nc(N2CCN(CC3CCCCC3)CC2)oc2c([N+](=O)[O-])cc(C(F)(F)F)cc12`, the IC50 [1] is reported as 52.1 µg/mL (≈ 118 µM) and the MIC90 [2] is reported as 0.159 µg/mL (≈ 0.361 µM).

In the case of `O=c1nc(NCc2ccc3c(c2)OCCO3)oc2c([N+](=O)[O-])cc(C(F)(F)F)cc12`, the IC50 [1] is reported as 25.3 µg/mL (≈ 59.7 µM) and the MIC90 [2] is reported as 0.03 µg/mL (≈ 0.0709 µM).

With `O=c1nc(NCC2CCCCC2)oc2c([N+](=O)[O-])cc(C(F)(F)F)cc12` the IC50 [1] was 29.7 µg/mL (≈ 80.1 µM) and the MIC90 [2] was 0.05 µg/mL (≈ 0.135 µM).

With `COc1ccc(CN(C)c2cc(=O)c3cc(C(F)(F)F)cc([N+](=O)[O-])c3s2)cc1OC` the IC50 [1] was > 64 µg/mL and the MIC90 [2] was < 0.016 µg/mL.

For `COc1ccc(CNc2nc(=O)c3cc(C(F)(F)F)cc([N+](=O)[O-])c3o2)cc1OC`, the IC50 [1] was 29.2 µg/mL (≈ 68.7 µM) and the MIC90 [2] was 0.226 µg/mL (≈ 0.531 µM).

In the case of `O=C1CN(c2nc(=O)c3cc(C(F)(F)F)cc([N+](=O)[O-])c3o2)CCN1CC1CCCCC1`, the IC50 [1] is reported as 25.4 µg/mL (≈ 55.9 µM) and the MIC90 [2] is reported as 6.28 µg/mL (≈ 13.8 µM).

For `CC1COC2(CCN(c3cc(=O)c4cc(C(F)(F)F)cc([N+](=O)[O-])c4o3)CC2)O1` (stereo unspecified), the IC50 [1] was 18.9 µg/mL (≈ 45.5 µM) and the MIC90 [2] was < 0.016 µg/mL.

For `O=c1cc(NCc2ccccc2)sc2c([N+](=O)[O-])cc(C(F)(F)F)cc12`, the IC50 [1] was > 64 µg/mL and the MIC90 [2] was > 32 µg/mL.

For `CN(Cc1ccc2c(c1)OCCO2)c1nc(=O)c2cc(C(F)(F)F)cc([N+](=O)[O-])c2o1`, the IC50 [1] was 9.27 µg/mL (≈ 21.2 µM) and the MIC90 [2] was < 0.016 µg/mL.

In the case of `CN(Cc1ccc2c(c1)OCCO2)c1cc(=O)c2cc(C(F)(F)F)cc([N+](=O)[O-])c2s1`, the IC50 [1] is reported as > 64 µg/mL, the MIC90 [2] is reported as < 0.016 µg/mL and the remaining at 0.5 h, 1 µM [7] is reported as 6.46%. The remaining at 0.5 h, 1 µM [10] was 44.9%.

With `O=c1nc(NC2CCCCC2)oc2c([N+](=O)[O-])cc(C(F)(F)F)cc12` the IC50 [1] was 5.39 µg/mL (≈ 15.1 µM) and the MIC90 [2] was 0.118 µg/mL (≈ 0.33 µM).

Source: ChEMBL document CHEMBL4382210, “Identification of novel benzothiopyranone compounds against Mycobacterium tuberculosis through scaffold morphing from benzothiazinones” (Eur J Med Chem, 2018)
